# ZTA DNA inh = blocks Epstein-Barr virus ZTA, an EBNA-1 counter-screen; P03206; ZTA-DNA binding, fluorescence polarization; inhibition, % at 11 µM; 320,000 compounds, 0.15% hits; in the data active = inhibition above about 33%
# HNF4A DNA FP = change in binding of human HNF4 alpha to DNA; activity change, % at 10 µM; P41235; HNF4a-FITC DNA binding, fluorescence polarization, 1 h; AID 1224865; 360,000 compounds, 0.3% hits; in the data active = activity change above about 30%, passing the limit was not always enough
# EBNA-1 inh = blocks EBNA-1 binding to DNA; 300,000 compounds, 0.34% hits; EBNA-1 DNA binding, fluorescence polarization; inhibition, % at 14.8 µM; in the data active = inhibition above about 28%
# Bfl-1 A1 inh = inhibitors of the anti-apoptotic protein A1, read as caspase activation. MEF A1-2A-BIM cells, Caspase-Glo 3/7 luminescence, 3 h; percent of clofoctol response, vehicle zero. caspase activation, % (concentration not given with the values). 330,000 compounds, 0.066% hits;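 active = over half of replicate activation scores above 10%, or exactly half above 10 with the replicate mean above 10; inconclusive = replicate mean below 10 yet half the replicates above 10; inactive = over half of replicates below 10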
# LANA-H2A inh = blocks KSHV LANA binding to histone H2A/H2B | Q9QR71 | cell-free LANA-H2A/H2B peptide, fluorescence polarization | inhibition, % (concentration not given with the values) | 320,000 compounds, 0.6% hits; in the data active = inhibition mostly above about 10%, no sharp cut-off; inactive = mostly below about 6.7%
# Target sequence (Q9QR71 whole entry, looked up): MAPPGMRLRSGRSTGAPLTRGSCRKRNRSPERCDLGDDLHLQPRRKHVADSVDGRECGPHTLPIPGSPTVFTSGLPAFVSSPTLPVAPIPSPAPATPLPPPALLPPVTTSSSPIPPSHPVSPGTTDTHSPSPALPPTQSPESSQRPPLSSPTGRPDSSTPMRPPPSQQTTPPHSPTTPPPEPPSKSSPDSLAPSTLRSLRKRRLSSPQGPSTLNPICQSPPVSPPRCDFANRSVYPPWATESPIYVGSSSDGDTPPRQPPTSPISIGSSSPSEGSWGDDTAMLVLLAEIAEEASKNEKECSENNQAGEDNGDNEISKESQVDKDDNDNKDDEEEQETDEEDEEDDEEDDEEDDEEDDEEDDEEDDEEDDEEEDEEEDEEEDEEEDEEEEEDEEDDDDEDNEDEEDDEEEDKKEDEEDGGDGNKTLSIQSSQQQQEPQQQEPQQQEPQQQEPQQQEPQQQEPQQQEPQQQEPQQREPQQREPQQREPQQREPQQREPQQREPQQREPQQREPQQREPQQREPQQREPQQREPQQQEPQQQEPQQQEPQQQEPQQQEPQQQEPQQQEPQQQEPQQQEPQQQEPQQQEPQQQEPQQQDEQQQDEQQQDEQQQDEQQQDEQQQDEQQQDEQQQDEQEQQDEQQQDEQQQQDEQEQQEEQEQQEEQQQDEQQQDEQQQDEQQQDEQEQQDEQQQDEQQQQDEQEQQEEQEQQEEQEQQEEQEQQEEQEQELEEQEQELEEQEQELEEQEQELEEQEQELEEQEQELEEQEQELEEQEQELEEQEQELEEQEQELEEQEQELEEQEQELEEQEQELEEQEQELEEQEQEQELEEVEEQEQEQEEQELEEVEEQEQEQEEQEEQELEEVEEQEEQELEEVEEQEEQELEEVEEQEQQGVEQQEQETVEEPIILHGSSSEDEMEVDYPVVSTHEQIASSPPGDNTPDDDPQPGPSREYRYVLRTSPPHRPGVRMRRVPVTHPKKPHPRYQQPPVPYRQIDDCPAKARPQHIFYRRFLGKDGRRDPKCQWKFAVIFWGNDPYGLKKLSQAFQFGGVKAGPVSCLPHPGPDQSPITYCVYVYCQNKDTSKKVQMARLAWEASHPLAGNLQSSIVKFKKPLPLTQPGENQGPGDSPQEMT
# CSN deneddyl inh = inhibitors of human CSN-mediated cullin deneddylation | Purified CSN, SCF-Nedd8-OG deneddylation, fluorescence polarization | Q92905 | 360,000 compounds, 0.38% hits | inhibition, % at 12.5 µM | AID 651999;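 active = pattern-corrected inhibition above about 35%, with an unprinted fluorescence ratio check between 0.5 and 1.5, limit read from the data, passing the limit was not always enough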;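 note: 0% = enzyme with substrate and 100% = substrate without enzyme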
#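 Assay system: purified human Csn5 enzyme expressed in HEK293T cells; Input: 0.24 nM Csn5 enzyme, final concentration; Reagent: 10 nM SCFSkp2-Nedd8OG; Compound dosing: 12.5 µM single point; Times: reaction 90 min, room temperature; Technique: fluorescence polarization readout.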
# * = called active by the depositor; u = inconclusive; x = no result shown; + = active, no number; ! = a repeat was not active. Compounds with a hit are over-represented: about 1.5% of the library has one in this group of screens.
SMILES,ZTA DNA inh,HNF4A DNA FP,EBNA-1 inh,Bfl-1 A1 inh,LANA-H2A inh,CSN deneddyl inh
O=C1CCN(Cc2ccc(O)cc2)CCN1CCO,-18.4,2.1,4.5,0.0,-0.1,-3.5
CC(=O)Nc1ccc(OCC(=O)Nc2ccc(Cl)c(S(=O)(=O)N3CCOCC3)c2)cc1,x,1.0,x,0.3,-3.9,-4.5
C#CC1(O)CCC2C3CCC4=Cc5oncc5CC4(C)C3CCC21C (stereo not drawn),x,2.7,x,x,x,-6.5
C[C@H](NC(=O)c1nc[nH]c1C(=O)N[C@@H](C)c1ccccc1)C(=O)OC(C)(C)C,1.0,1.6,-4.3,-0.4,-7.4,-0.7
O=C(NCCCN1CCCCCC1)c1ccc(CS(=O)(=O)Cc2ccccc2F)o1,x,127.6,x,x,x,97.2*
Cc1ccc(S(=O)(=O)N2[C@@H](c3ccc(C(C)(C)C)cc3)C(C(=O)O)=CC[C@H]2c2ccc(Cl)c(Cl)c2)cc1,x,-12.9,x,x,x,7.8
O=S1(=O)CC(N2CCN(CCO)CC2)CN1Cc1ccccc1 (stereo not drawn),x,-1.6,x,x,x,-0.2
O=C(NCc1ccco1)c1cccc2c1C(=O)c1ccc(N3CCC(N4CCCCC4)CC3)cc1S2(=O)=O,x,53.3,x,x,x,38.7*
C#CCOC(=O)CCCC(=O)NCCCCCCCC,0.8,-0.5,-11.0,0.7,0.3,-9.4
CN(c1ccccc1)S(=O)(=O)c1cccc(NC(=O)CCNC(=O)c2ccc(Cl)cc2)c1,4.2,1.1,x,0.6,165.3*,0.1
N#CC(=C=[N-])/C=C(\C(=O)c1ccccc1)[n+]1ccccc1,5.2,4.1,-1.1,0.0,20.7*,1.8
Cn1ccnc1C(=O)C1CCCN(Cc2cn[nH]c2-c2ccc(-c3ccccc3)cc2)C1 (stereo not drawn),1.6,0.7,-8.9,0.0,18.0*,-0.8
O=C(NCc1ccco1)C1CCC(N2C(=O)c3ccccc3C2=O)CC1 (stereo not drawn),1.5,3.2,2.2,0.3,23.3*,3.4
N#Cc1c(NC(=O)c2cnccn2)sc2c1CCCC2,-17.1,2.9,-8.0,0.3,19.3*,1.6
CC(C)(C)CNC(=O)c1cccc2c1C(=O)c1ccc(N3CCCC3)cc1S2(=O)=O,x,88.0,x,0.9,3.6,42.2*
CCOC(=O)N1CCN(S(=O)(=O)c2c(C)nc3sccn3c2=O)CC1,-6.1,-1.7,2.6,-1.9,0.7,-4.1
O=C(CSc1ccccc1F)NC(=O)NC1CCCC1,x,0.6,x,x,x,0.9
CCN1CCN(C(c2cccs2)C(C)NS(=O)(=O)c2ccc(C)cc2)CC1 (stereo not drawn),0.3,0.5,-3.3,0.3,-0.2,-2.0
O=C(N/N=C/c1ccc([N+](=O)[O-])o1)c1cc(-c2ccc(-c3ccccc3)cc2)nc2ccccc12,-8.0,-4.8,-0.5,-0.4,0.7,3.5
CCOC(=O)Cc1csc(NC(=O)c2sc3nc4c(C)cc(C)cc4cc3c2N)n1,0.5,39.6*,10.1,-0.1,1.4,3.6
O=c1[nH]cnc2c1C(c1ccccc1)c1c(nc[nH]c1=O)O2,x,3.4,x,x,x,0.0
CN(C1=NC(=O)C(CC(=O)Nc2ccc(Br)cc2)S1)c1ccc(O)cc1 (stereo not drawn),-9.1,-2.6,-1.1,0.3,-3.9,-4.9
CCOc1ccc(C(=O)Nc2ccc(N3CCN(C(=O)c4ccco4)CC3)cc2)cc1Br,x,-0.3,x,x,x,44.4*
COc1ccc(NC(=O)C2CC2(Cl)Cl)cc1S(=O)(=O)N1CCCCC1 (stereo not drawn),x,1.1,x,x,x,-3.3
CCOC(=O)C1(C)CCN1C(=O)c1cccc(C(F)(F)F)c1 (stereo not drawn),x,3.6,x,x,x,-0.2
SMILES,ZTA DNA inh,HNF4A DNA FP,EBNA-1 inh,Bfl-1 A1 inh,LANA-H2A inh,CSN deneddyl inh
COc1cc(C(=O)Nc2ccc3nc(N4CCOCC4)sc3c2)cc(OC)c1OC,-4.8,-1.1,x,-0.9,37.4*,-5.5
O=[N+]([O-])c1ccccc1S(=O)(=O)N(CC1CO1)c1ccccc1 (stereo not drawn),-5.9,-2.2,4.6,0.9,13.5*,1.5
CCC[N+]1(CC#CC(O)(c2ccccc2)C2CCCCC2)CCCCC1 (stereo not drawn),2.7,-4.7,-11.5,-0.6,4.8,3.4
COc1cc(OC)cc(C(=O)Nc2nnc(SCC(=O)NCc3ccco3)s2)c1,7.0,-2.4,14.6,-0.1,39.2*,-1.5
CC[C@]12c3[nH]c4cc(-c5ccco5)ccc4c3CCN1C(=O)[C@@H](CC(=O)NC/C=C(\C)CCC=C(C)C)C[C@@H]2C(=O)N1CCN(C(=O)c2ccco2)CC1,x,2.2,x,x,x,13.5
CCOC(=O)Nc1cc2c(cc1[N+](=O)[O-])-c1ccccc1C2=O,x,38.1*,x,x,x,6.6
COC(=O)c1ccc(NC2CC(=O)N(c3ccccc3C)C2=O)cc1 (stereo not drawn),0.7,-0.7,2.9,-0.4,2.7,-5.4
COc1ccc(C)cc1NC(=O)C1CCCN(S(=O)(=O)c2ccc(-n3cnnn3)cc2)C1 (stereo not drawn),-9.1,-0.3,-18.2,-0.8,5.0,0.2
COc1cc(CNc2ccc(N3CCCC3)cc2)ccc1OCc1ccccc1,75.8*,-1.4,74.5*,-3.2,-0.2,-8.4
CC(=O)c1cccc(OCc2cc(C(=O)NCc3nc(C)c(C)s3)no2)c1,-9.8,2.0,-9.4,-1.4,1.9,5.2
Cc1ccc(C2CC(c3cccs3)=NN2C(=O)c2ccco2)o1 (stereo not drawn),1.8,1.0,-1.4,0.4,19.6*,-0.6
CN(CC(=O)N1CCCC1)S(=O)(=O)c1ccc2ccccc2c1,-12.4,-2.8,-0.5,0.1,17.3*,-17.9
CCOC(=O)c1sc(NC(=O)Nc2ccccc2F)nc1C,24.4,0.3,-3.5,-8.5,-1.0,6.0
Cc1nn(Cc2c(Cl)cccc2Cl)c(C)c1NC(=O)c1cn(-c2ccccc2)nc1-c1ccccc1,10.6,-0.2,4.9,12.8*,-8.4,2.1
CN1C(=O)C(C)(C)N(C(=O)c2cccc([N+](=O)[O-])c2)c2ccccc21,2.2,4.3,14.6,2.3,-2.9,1.6
CCOCC(=O)Nc1ccc([N+](=O)[O-])cc1OC,14.5,-4.4,2.8,0.3,2.3,-2.4
Cc1cc(NC(=O)c2cc(-c3ccco3)on2)nn1Cc1ccc(Cl)cc1,-5.2,12.3,-7.6,0.1,15.0*,10.8
O=C(CSc1nc(-c2ccccc2)nc2c1Cc1ccccc1O2)Nc1ccccc1,10.3,x,2.1,0.3,-0.5,x
O=[N+]([O-])c1ccc(Cl)c(S(=O)(=O)N2CCCCCC2)c1,-1.4,-2.7,9.1,-0.1,-1.5,3.9
COC1=C/C(=C/c2c(N)n3nc(CC(=O)N4CCCC4)sc3nc2=O)C=CC1=O,5.8,16.8,4.9,-0.2,1.1,14.6
O=C1OC(c2ccccc2)=N/C1=C\C=C\c1ccco1,4.5,0.1,7.8,0.6,-1.7,8.5

# High-throughput results as filed in PubChem.
